According to the EternaBench riboswitch data:

System: MS2 coat protein
Assay: apparent Kd, MS2 coat protein; higher = weaker binding; RNA-MaP array; FMN 200 µM where present
Summary of the method: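 Two titrations, one without ligand and one with constant ligand, were run with SNAP-549-labelled MS2 coat protein from 0.7 or 1.5 nM, doubling to 3 µM. The targets were designs transcribed by stalled E. coli RNA polymerase on Illumina sequencing-chip clusters, in 100 mM Tris-HCl pH 7.5, 80 mM KCl, 4 mM MgCl2, BSA, DTT, yeast tRNA and Tween-20. The apparent Kd is the median of filtered per-cluster binding-curve fits, with green signal normalised to red-channel RNA signal and control-cluster median Fmax.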

[1] = designed as: OFF switch for flavin mononucleotide, no ligand
[2] = ligand present: flavin mononucleotide, designed as: OFF switch for flavin mononucleotide
[3] = designed as: ON switch for flavin mononucleotide, no ligand
[4] = ligand present: flavin mononucleotide, designed as: ON switch for flavin mononucleotide

Sequence	apparent Kd [1] [nM]	apparent Kd [2] [nM]	apparent Kd [3] [nM]	apparent Kd [4] [nM]
UUGUUGUGUGUAGGAUAUGCAUAUUAUUAUUAUGCAGAAGGACAUGAGGAUCACCCAUGUGUAUUAUUAUUAUAUAUUAUAUAU	24.6	38		
GAGCCCGAUGAGAAGGGUUACAUGAGGAUCACCCAUGUCGACCUUGGCGUAACAGGAUAUCAUCGAGCUCUGUGCGUUGACCCA	25.5	132		
AUCAGCUUGACAGGAUAUACAUGACUGCGAAAGCAGUCUAUCUUAAUAACAUGAGGAUCACCCAUGUAGAAGGGUCGAGCUGAU	17.8	27		
GGACGUGUCGUUUACAUGAGGAUCACCCAUGUCGAUGGACAUGAGGAUAUGGAUCCGAAUCGGAUCCAGAAGGCAUGCACGUCC			85.3	18.9
CACCGUUACAGAGGAUAUCGUACAUGAGGAUCACCCAUGUAAUAAAUGAGAAUUUCGGAUGUAUGCGAGAAGGCUGGAAUCGGC	28.5	36.1		
CUUCGACAUGAGGAUCACCCAUGUCAGGAUAUUGUGUAUCGGGUUUUUUACGGAUAGGCAAGAAGGGAUGUGUG	35.6	34.2		
GGUGAAGCAGGAUAUGUAUCGAUAUACAUGAGGAUCACCCAUGUCAUGUUCGAAUCGCAUAUAGAAGGGCUUCACC	13.4	16.7		
UCAUGGAAGUAGAAGGGUAAUAUAUUAGAUUUUACUAUUAGAUGUAGAUAUACAGGAUAUGCGAACAUGAGGAUCACCCAUGUG	62.7	35.6		
GGAUAGGACAGAGGAUAUACGUGCUAGAGAUACUAGCAAAAUUUCCUCACAUGAGGAUCACCCAUGUAGAAGGCUGACCUAUCG	14.9	412		
AUAUGAUAGAUAGGAUAUACUAUGGUUGAAGAAGUAGAAGGAUCAAUUGGGAAAUGUACAUGAGGAUCACCCAUGUUAUGGGUU			943	493
CCGAAUAAGCAGGAUAUCGUAUCGGAAACGAUACGAGAAGGGUUAACAUGAGGAUCACCCAUGUUCCUUAACGG	20.3	24.8		
GGAAAACAUGAGGAUCACCCAUGUGAGGAUAUUGAAACAAACAAAACAAACAAACAAACAAGAAGGCACAGGAA	26.1	25.5		
AUUUUGCUCGCAGGAUAUCAGGAAAUGUUGAUCUUCUGUAUCUCCUACAUGAGGAUCACCCAUGUUGAGAAGGGCGAUGGCAAU	106	358		
AUAUAUUAGUUAGGAUAUCUGUAAUUUAUUGAAACAUGAGGAUCACCCAUGUUCAUAAAUUUAUAGGAGAAGGGAUAGAUAUAU			5.17	5.03
AUCAGCUCGUCAGGAUAUACGUCACUGCGUCAGCAGUGUGGUAAGAUGACAUGAGGAUCACCCAUGUAGAAGGGACGAGCUGAU	6.82	15.8		
AAAAAACAUGAGGAUCACCCAUGUGAGGAUAUUGGUAUUCAGGGUAUAAUCUCAAUAGCGAGAAGGCGCAUAAA	43.6	44.3		
CCAGCGUAUGUGAGGAUAUGCUGGUCCUUGGAUCAGCAGAAGGCACAUGAGGAUCACCCAUGUGAGAACGUUGG	26.5	187		
UGUAAGAUGCAGAAGGUGUUAGCUAGAGCUACGACAUGAGGAUCACCCAUGUACUAGAAACAGUACAAGGAUAUGCAUCUUACU			18	6.53
UUACUCAUGUAAGGAUAUGCAGCCGUUUCGGCUGCAGAAGGUACUAUAAUACAUGAGGAUCACCCAUGUCUAUUUAAUUUUUAC			42.6	24.2
ACCAGUGCAUGAGGAUAUCACAUCGGUAUCCUCCAGUGCGGCGUUCGACAUGAGGAUCACCCAUGUGAGAAGGCAUGAACUCGG	15.6	18.6		
AUCAACUCGUCAGGAUAUACGUCACUGCGUCAGCAGUGUGGUAAGAUCACAUGAGGAUCACCCAUGUAGAAGGGACGAGCUGAU	12.5	269		
AAGUCGACGGUGAGGAUAUUGGUUGAACGACAGAUUAAGAAGGUACAUGAGGAUCACCCAUGUGGGUAACGUCG	100	83		
CCAGCCGUUCAAGGAUAUGACAUGAGGAUCACCCAUGUGAAGUCGAACAUUGAUGCACACCUUAGUCAGAAGGUGGAUGGGUCU	30.9	96.5		
UCCUUAUCGGUCAGGAUAUACACCCGUUUCUCCUUGUAGAAGGGACAUGAGGAUCACCCAUGUACUGUACAUUU	30	31		
CACUGCAAUGUAGGAUAUCGACUGGAAUACAGUCGAGAAGGACAUGAGGAUCACCCAUGUACUUUGAGUGAAUAAUAAGCAGUG	15.9	59.4		
AGUGCGUAUGUGAGGAUAUGCUGGUCCUUGGAUCAGCAGAAGGCACAUGAGGAUCACCCAUGUGGUGUCGUACC	209	36.4		
CUGUUAUAGGUCCAUUUUUUCAACAUGAGGAUCACCCAUGUGCAGGAUAUCGUGUUAAUUUUCAUCGAGAAGGGCAUAGUCACG	30.1	63.8		
UAGCUCUCGGCAGGAUAUCCUGCAUAAUGUCGAGUCCGCGCCCGGACAUGAGGAUCACCCAUGUAGGAGAAGGGCCCACGGGCU	24.2	45.5		

Sequence	apparent Kd [1] [nM]	apparent Kd [2] [nM]	apparent Kd [3] [nM]	apparent Kd [4] [nM]
CACUGCAAUGUAGGAUAUCGACUGGAAUACAGUCGAGAAGGACAUGAGGAUCACCCAUGUACUAAUAGUGAUAAUAAAGCAGUG	14.6	54.1		
AGACGGAUCCGCGGUCGAUGCUAACUAGAAGGGCAGGUCACAUGAGGAUCACCCAUGUAGUAUAUGUAGGAUAUAGGAAGCGUU			75	15.8
GCCUUAUCGGUCAGGAUAUACACCCGUCAGUUGUUGUAGAAGGGACAUGAGGAUCACCCAUGUACAUUACAUUG	21.8	45.5		
GUCUCCGCUCGAGGAUAUAGCUGCAUGUAGUGUCCUGAGGCACAUGAGGAUCACCCAUGUGUAGGCUAGAAGGCGACGGACACU		29.2		
AGAUUCAUGGCCCGUUCGGGCUCACAUGAGGAUCACCCAUGUGAGGAUAUGAUAUACCUGAUUUAUCAGAAGGCGCAUGCGAAA	7.22	10.3		
AUAGGCCUAGGAUAUACAUGAGGAUCACCCAUGUUAAUACUUCAAUCAUGAUAAACGUGUAGAAGGAGGAAUAA	25.8	26.1		
GUCAGCUCGUGAGGAUAUACAACACUGCUUCGGCAGUGUCUUAAGAUCACAUGAGGAUCACCCAUGUAGAAGGCACGAGCUGAU	8.98	168		
GCGUGAUUGUAGAAGGUACAUGAAAAUAUUUAAUACCUCAAGUAACAUGAGGAUCACCCAUGUAGUAAGGAUAUACAUAUACGC			95	56.8
CUAUAUUAGUAGAAGGACGGAGAGUAUGUAGUCGUAGGAUAUACAUAAGACAUGAGGAUCACCCAUGUGUGUAUGUUGGGUAUG	9.66	8.03		
AUCAGCUCGUCAGGAUAUACGUCAGUGCGUCAGCAGUGUGGUAAGAUCACAUGAGGAUCACCCAUGUAGAAGGGACGAGCUGAU	161	621		
ACAUGAGGAUCACCCAUGUAAAAUGAAGAAGGUAGAUACUUGAGGAUCACCCAUGUACAUGGGACUAAGGAUAUUCUAAUAAUU			76.9	64.3
AGGCGAGUAGGAUAUGCGUAUUUACAGGAAAGCUGGAUGGUACAUGAGGAUCACCCAUGUAGAAGGGCUCUGAA	21.2	19.4		
GAUGACAUGAGGAUCACCCAUGUGAUGGUUUGAGGUGGUUACAGAAGGGACGUAUAGUGGUGUGGUCAGGAUAUGUAGAAUCUU			157	42.1
CGGAUUAUGUGAGGAUAUAAUCGUUUCCAUUGAUUAGAAGGCACAUGAGGAUCACCCAUGUGGCAUGUAAUGCCAUGUGACGCU	442	41.3		
UUGGUAUUUGUAGGAUAUCUGUCGCCACCGUGUGGAGAAGGACGAACAUGAGGAUCACCCAUGUAUCAUGGUGUGGGCUUUGUU	757	710		
AGCGGAGACAUGAGGAUCACCCAUGUCAGUGCCGGCGAUACCAGAAGGCCCGGCGGGCCUCGCCGGGAGGAUAUGGGUUCAACA			13.1	8.39
UAUAUAUAGUAAGGAUAUGUAUUAAUUUAAUAAACAGAAGGUACUGACAUGAGGAUCACCCAUGUUUUAGUGUGGGCAUGUAGA	98	140		
CAGCGGUCAGGAUAUGCAUGGCGGGACUUGCGUCGUGGCGUGGAGAAGGGACAUGAGGAUCACCCAUGUGGGAA	134	81.9		
AAUUGGAUCCAGAAGGCAUGGACGACCCGUCACAUUAACAUGAGGAUCACCCAUGUGAAAACACAUGAGGAUAUGGAUCCUAAA			28.7	7.44
UCAUUUAAUACAGGAUAUGUUAGUAUACAGUAGAUUGGUUAUAACAUAAUAACAGAAGGGUAGAACAUGAGGAUCACCCAUGUA			86	64.6
UGUCGGAGCAGAGGAUAUUACAUGAGGAUCACCCAUGUAUGAACCAAUAGCUGGAAACAGCAAUGUAAGAAGGGUGCUCCGACA	6.09	13.2		
AUCGGUCCGUAGAAGGGUGACAUGAGGAUCACCCAUGUGCCGUGUGCAUUUAUGCCUCCACGGCCACAGGAUAUACGGAGUUGA			80.1	39.1
AGCAUGUGAGGAUAUGUGAGCCUCAUCCGAAGGACGAGGGAAUAGAAGGCACAUGAGGAUCACCCAUGUGAUGA	27.3	74.3		
CUAAAUCAUGUAGGAUAUGCGUGGCGAAGCUAUGCAGAAGGACAUGAGGAUCACCCAUGUCUAUCCGUCUGCGUACAGACGGAA	25.1	186		
GCGUAUUACGCAGGAUAUCCUUAUAUACAUGAGGAUCACCCAUGUUUUUUCGGAGAAGGGCGUAUGGGAUUUAAGAAUCAACAA			11.2	4.31
AAUGGCUGAGGAUAUACACUCACGUCUAAAAGGUUCAAAUGACAUGAGGAUCACCCAUGUAGAAGGCAGCCCGA		50.2		
AAACGUAGAGGAUAUACAUAAGUAUUACGAAAGUAAUACAAACAUGAGGAUCACCCAUGUAGAAGGCUACGAAA	25.4	35.3		
